High-throughput results: PubChem BioAssay, several laboratories
In the library only some 4.2% were active in any assay of this set; here they are far more common.
Cl transport mod: KCC2 (human) Cl- transport modulation. KCC2 cells, thallium flux FluoZin-2 fluorescence. B-score of Tl+ flux slope (higher = more flux/activation; lower = inhibition) at 10 µM. 190,000 compounds, 2.2% hits;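 active = thallium flux slope and its plate-corrected score both differing from the plate sample mean at a set confidence after two filtering rounds, in either direction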;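 note: slope of fluorescence scaled to starting intensity during 10 to 20 s after thallium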
KCNQ1 block: human KCNQ1 channel inhibition; P51787; CHO-K1 KCNQ1, FluxOR thallium flux fluorescence; active compounds read high; B-score at 10 µM; 310,000 compounds, 1.3% hits; AID 2642;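 active = compounds whose thallium flux B-score, printed positive for inhibition, exceeds three library SD while starting fluorescence stays within three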;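 note: channel opened by potassium depolarization with thallium stimulus after 20 min compound exposure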
AI-2 QS mod: Vibrio harveyi AI-2 quorum sensing modulation; activity change, % at 7.5 µM; Vibrio harveyi JMH597 AI-2 luminescence/OD600 ratio, 9 h; active compounds read low; strain lacks LuxN and CqsS sensors; 0 = neutral-control median; 300,000 compounds, 0.4% hits; in the data active = activity change below about -75%, passing the limit was not always enough;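 note: luminescence divided by OD600 gain over 9 h not by final OD600 alone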
hERG rescue: hERG (human) protection from proarrhythmic block; Q12809; CHO-hERG, FluxOR thallium flux, dofetilide IC70 present; 310,000 compounds, 0.51% hits; activation (rescue from dofetilide block), less the hit threshold, % at 10 µM;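 active = activation above the mean of controls blocked by dofetilide plus 5 SD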;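 note: thallium influx through hERG after potassium depolarization seen as dye fluorescence rise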
Target sequence (Q12809 whole entry, looked up): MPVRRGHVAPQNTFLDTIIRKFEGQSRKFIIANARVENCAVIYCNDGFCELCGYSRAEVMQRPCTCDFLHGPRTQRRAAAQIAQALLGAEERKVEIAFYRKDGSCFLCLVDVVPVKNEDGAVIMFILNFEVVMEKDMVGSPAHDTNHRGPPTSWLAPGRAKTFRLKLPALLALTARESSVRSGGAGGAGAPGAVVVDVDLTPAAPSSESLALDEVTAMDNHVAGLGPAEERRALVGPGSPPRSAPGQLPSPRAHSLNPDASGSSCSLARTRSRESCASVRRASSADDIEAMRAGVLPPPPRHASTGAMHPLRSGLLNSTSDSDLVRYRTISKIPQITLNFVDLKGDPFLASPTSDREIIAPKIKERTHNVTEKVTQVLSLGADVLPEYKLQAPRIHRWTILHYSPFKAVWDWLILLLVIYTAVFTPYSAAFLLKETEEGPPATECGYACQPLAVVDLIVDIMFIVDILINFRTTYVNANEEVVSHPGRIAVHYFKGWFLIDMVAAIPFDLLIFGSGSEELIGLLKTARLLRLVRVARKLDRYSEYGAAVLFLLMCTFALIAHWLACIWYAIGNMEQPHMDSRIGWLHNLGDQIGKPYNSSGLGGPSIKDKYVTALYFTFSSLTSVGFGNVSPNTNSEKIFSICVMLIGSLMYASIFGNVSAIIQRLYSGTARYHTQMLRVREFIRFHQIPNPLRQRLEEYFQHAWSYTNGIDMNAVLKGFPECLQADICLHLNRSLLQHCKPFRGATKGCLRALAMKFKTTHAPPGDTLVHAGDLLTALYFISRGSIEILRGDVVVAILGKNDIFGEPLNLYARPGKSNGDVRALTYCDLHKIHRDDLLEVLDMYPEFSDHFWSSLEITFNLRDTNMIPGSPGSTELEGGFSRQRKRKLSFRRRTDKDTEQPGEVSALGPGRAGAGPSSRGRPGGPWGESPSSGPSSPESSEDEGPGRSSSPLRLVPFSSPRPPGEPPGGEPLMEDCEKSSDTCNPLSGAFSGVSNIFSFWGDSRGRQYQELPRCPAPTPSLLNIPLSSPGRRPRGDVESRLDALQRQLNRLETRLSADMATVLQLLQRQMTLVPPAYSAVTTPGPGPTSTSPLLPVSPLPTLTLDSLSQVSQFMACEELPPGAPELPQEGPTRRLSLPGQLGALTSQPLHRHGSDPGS
KCNQ1 act: potentiators or activators of human KCNQ1 potassium channel | P51787 | 310,000 compounds, 0.35% hits | CHO-K1 KCNQ1, thallium flux FluxOR fluorescence; active compounds read high | B-score at 10 µM | AID 2648;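 active = fluorescence ratio B-score, a plate-corrected score, at least three library SD, with initial intensity B-score within 5 SD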
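assay system = CHO-K1 cells stably expressing KCNQ1 | medium = assay buffer, equal DMSO in all wells | timing = 37 °C overnight plating, 90-min dark dye load, 20-min compound pretreatment | measured by = kinetic FluxOR thallium fluorescence, 10-s 1-Hz baseline, 110-s post-stimulus read | measure = fluorescence change relative to baseline, converted to B score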
SUMO Mot1 rescue: inhibitors of SUMOylation pathway: yeast Mot1-301 growth rescue | 320,000 compounds, 1% hits | AID 2716 | growth rescue, % at 18.8 µM | S. cerevisiae Mot1-301 growth rescue, ATP luminescence, 38.5C; percent above DMSO median, 100 means doubled;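 active = every valid replicate shows activation above 250% relative to neutral control wells; inactive = the rest, any valid replicate at or below 250%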;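 note: OY570 slx delta 5 strain wells were the positive control but not used for scaling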
Starred values were filed as active, the others as inactive; i = inactive; u = inconclusive; x = no result shown.

SMILES | Cl transport mod | KCNQ1 block | AI-2 QS mod | hERG rescue | KCNQ1 act | SUMO Mot1 rescue
CCOc1ccc(CN(C)C(=O)c2cccc(S(=O)(=O)N3CCCC3)c2)cc1OC | x | x | x | x | x | 3
Cn1c(Sc2ccc(Cl)cc2)c(C=O)c2ccccc21 | x | 7* | u | -7 | i | 7
O=C(CN1CCN(C(=O)N2CCOCC2)CC1)Nc1cc(Cl)ccc1Cl | x | i | 12 | -3 | i | -5
O=c1c(C(c2ccc(O)cc2)c2c(O)nc3n(c2=O)CCS3)c(O)nc2n1CCS2 | -0.36 | i | 18 | 6.7* | i | 220
Cc1ccc(-n2nnnc2SC(C)C(=O)Nc2ccccc2-c2ccccc2)cc1 (stereo not drawn) | 0.35 | i | 10 | -10 | i | 4
CC(C)N(C(=O)Cn1c(SCC(=O)NCc2ccc3c(c2)OCO3)nc2ccccc21)C(C)C | -0.44 | x | 16 | x | x | 307*
Cc1ccc(F)c(NC(=O)/C(C#N)=C(\O)c2ccc(C(C)(C)C)cc2)c1 | -5.6* | 7* | 23 | -11 | i | x
CCCCCOC(=O)C1=C(C)Nc2nnnn2C1c1ccccc1Cl (stereo not drawn) | x | i | 12 | -8 | i | x
Cc1[nH]c2ccccc2c(=O)c1CN(C)Cc1ccccc1 | x | i | 2 | -3 | i | 331*
Cc1ccc(SCCNC(=S)Nc2ccccc2)cc1 | -0.037 | i | -5 | -14 | i | 4
COc1ccc(C(=O)N=c2sc3c(C)ccc(OC)c3n2C)cc1 | 0.39 | i | 23 | -10 | i | -4
O=C(CSc1ncnc2sc3c(c12)CCCC3)NC1CCS(=O)(=O)C1 (stereo not drawn) | x | x | x | x | x | 13
COc1ccccc1C(=O)NNC(=O)C(=O)Nc1cccc(Cl)c1C | x | i | 32 | 65* | 94* | 35
COc1ccc(/C=N/Nc2ccc(C(=O)O)cc2)cc1Br | -0.5 | i | -96* | -5 | i | 15
COc1ccccc1/C=N/N1C(=O)c2cccc3cccc(c23)C1=O | 0.081 | i | 24 | 7.2* | i | -12
Cc1cccc(Nc2ncnc(N)n2)c1 | 1.2 | i | 4 | -2 | i | 541*
C[C@H]1O[C@@H](n2cc(F)c(=O)[nH]c2=O)[C@H](O)[C@@H]1O | x | i | -83* | -3 | i | -4
Cc1cccc(N2CCN(C(=O)C3CCC(=O)N(Cc4ccccc4F)C3)CC2)c1C (stereo not drawn) | x | i | 4 | -10 | i | 14
C#C[C@]1(O)CC[C@H]2[C@@H]3CCc4cc(O)ccc4[C@H]3CC[C@@]21C | -0.44 | i | -7 | -13 | 9* | 1
CC(C)(CC(=O)O)CC(=O)NNc1ncccc1C#N | 0.92 | i | x | -2 | i | -8
CCCCOc1cccc(C(=O)NC(=S)Nc2ccc(Cl)c(C(=O)O)c2)c1 | -1.7 | i | 5 | -21 | i | -1
CC(C)S(=O)(=O)N1CCCC(C(=O)c2cccc(Cl)c2)C1 (stereo not drawn) | -0.18 | i | 17 | -8 | i | -10
Cc1ccccc1OCc1ccc(C(=O)N2CC(C)OC(C)C2)o1 (stereo not drawn) | x | i | 29 | 1 | i | -1
COc1cc(OC)cc(C(=O)N[C@H](C(=O)OCC(=O)Nc2cccnc2Cl)C(C)C)c1 | x | x | x | x | x | -1
CC(C)(C)C1=NN=C2c3ccccc3C(=O)C21 (stereo not drawn) | -0.58 | i | 20 | -2 | i | 675*
SMILES | Cl transport mod | KCNQ1 block | AI-2 QS mod | hERG rescue | KCNQ1 act | SUMO Mot1 rescue
COc1ccc(CN2[C@@H](CC(=O)O)c3ccccc3S2(=O)=O)cc1 | x | i | 6 | 6.7* | i | 232
N#C/C(=N\Nc1ccc(Cl)cc1)C(N)=S | -1.9 | 6* | 22 | -12 | i | 47
CCCCn1c(O)c(N=NC(=O)c2ccncc2)c2cc(Br)ccc21 | 0.54 | i | 3 | -6 | i | -3
CN(C)C(CNC(C(=O)Nc1ccc([N+](=O)[O-])cc1Br)c1ccccc1)c1ccccc1 (stereo not drawn) | 0.6 | 9* | 30 | -13 | i | -7
O=C(O)c1ccc(CNC(=O)c2ccccc2NC(=O)c2cccc([N+](=O)[O-])c2)cc1 | 0.99 | i | 35 | -4 | i | -9
CCc1nnc(NC(=O)CCC(=O)N2CCN(C3CCCCC3)CC2)s1 | 0.099 | i | 11 | 4 | 13* | -21
O=C(N/N=C/c1cc([N+](=O)[O-])ccc1N1CCNCC1)c1ccc([N+](=O)[O-])cc1 | -1.1 | i | 12 | -15 | i | -1
CN(C)c1ccc(NC(=O)Cn2ncn3c(cc4ccccc43)c2=O)cc1 | 0.67 | i | 17 | 8.9* | i | -9
COc1ccc(N=C2S/C(=C\c3ccc(OC(C)C(=O)O)c(OC)c3)C(=O)N2CCc2c[nH]c3ccccc23)cc1 (stereo not drawn) | -1.7 | 11* | 11 | -14 | i | x
CCCCn1c(SC(C)C(N)=O)nc2cc(C(=O)OC)ccc2c1=O (stereo not drawn) | 9.8* | i | 12 | -1 | i | -5
CC(=O)NCC(=O)N(C)C(C(=O)Nc1ccc2c(c1)OCCO2)c1ccc(C)cc1 (stereo not drawn) | -0.044 | i | 8 | -1 | i | -12
COC(=O)c1sc(NC(=S)NC(=O)c2cccc(C)c2)nc1C | 18* | i | 21 | 6.2* | i | 199
O=C(NC(=S)N1CCN(Cc2ccc3c(c2)OCO3)CC1)c1ccc(Cl)cc1 | 75* | i | 9 | 24* | 11* | 6
Oc1c(C(Nc2cccc(C(F)(F)F)c2)c2ccncc2)ccc2cccnc12 (stereo not drawn) | -1.1 | 13* | -34 | -4 | i | -15
CC(C)(C)NC(=O)COc1coc(CN2CCN(Cc3ccccc3)CC2)cc1=O | x | i | 11 | -1 | i | -24
COc1ccc(CC(=O)Nc2ccc(F)c(F)c2F)cc1S(=O)(=O)N1CCOCC1 | x | x | x | x | x | 16
N#Cc1nc(Cc2cccc3ccccc23)oc1N1CCC(C(N)=O)CC1 | -7.4* | i | 20 | -2 | i | 4
Cc1cccc(N2CCN(C(=O)C(Cc3ccccc3)NC(N)=O)CC2)c1C (stereo not drawn) | x | i | 5 | -6 | i | 14
CC1(C)Oc2ccc3ccc(=O)oc3c2/C(=C/NC2CCCCC2)C1=O | -0.2 | 8* | x | -8 | i | 6
COc1cc(/C=C2/C(=O)ON=C2c2ccccc2)ccc1O | -0.96 | i | 17 | -21 | i | -22
O=C(OCC(=O)N1CCOCC1)c1cc(-c2ccccc2)nc2ccccc12 | x | x | x | x | x | 4
C/C(=N\NC(=O)C1CC1)c1ccccc1O | -0.41 | i | x | -13 | i | 640*
